Test results taken from ChEMBL document CHEMBL1126914 (J Med Chem, 1993).
Square brackets hold non-standard residues; d marks the D form. Peptide text beside a SMILES is read from it. Tic = O=C(O)[C@@H]1Cc2ccccc2CN1; Aic = NC1(C(=O)O)Cc2ccccc2C1

Tests used:
[1] = biological target: Delta-type opioid receptor (Rattus norvegicus, UniProt P33533); assay: Binding affinity was determined on delta [3H]DPDPE site in rat brain synaptosomes by radioreceptor assay; assay type: subcellular
How it was run: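 δ sites labelled with 0.62 nM [3H]DPDPE; rat brain (minus cerebella) P2 synaptosomes, preincubated to remove endogenous opioids, 1.6 mg protein; 2 h at 22 °C in duplicate. Nonspecific defined with 1 μM DPDPE. Rapid filtration on GF/C filters with ice-cold buffered BSA washes; liquid scintillation counting; Ki from IC50 by Cheng–Prusoff.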

Mu-type opioid receptor = Mu-type opioid receptor (Rattus norvegicus, UniProt P33535); assay: Binding affinity was determined on mu [3H]DAGO site in rat brain synaptosomes by radioreceptor assay; assay type: subcellular
How it was run: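 μ sites labelled with 0.68 nM [3H]DAGO; rat brain (minus cerebella) P2 synaptosomes, preincubated to remove endogenous opioids, 1.6 mg protein; 2 h at 22 °C in duplicate. Nonspecific defined with 1 μM DAGO. Rapid filtration on GF/C filters, washes with ice-cold buffered BSA; scintillation counting; Ki via Cheng–Prusoff from IC50.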

[2] = Bioselectivity ratio of compound as guinea pig ileum to mouse vas deferens was determined; assay type: functional
How it was run: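 GPI/MVD ratio of IC50s. GPI: 2–3 cm segments in Krebs with 70 μM hexamethonium and 0.125 μM mepyramine, 36 °C, 95% O2/5% CO2; transmural 0.5 ms, 0.1 Hz pulses at 1.5× maximal (~30 V); isotonic recording. MVD: 33 °C, field stimulation 0.1 Hz, 1 ms, 40 V; isometric recording. IC50 is 50% twitch inhibition, from four experiments.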

Chain of Mu-type opioid receptor (P33535 whole entry): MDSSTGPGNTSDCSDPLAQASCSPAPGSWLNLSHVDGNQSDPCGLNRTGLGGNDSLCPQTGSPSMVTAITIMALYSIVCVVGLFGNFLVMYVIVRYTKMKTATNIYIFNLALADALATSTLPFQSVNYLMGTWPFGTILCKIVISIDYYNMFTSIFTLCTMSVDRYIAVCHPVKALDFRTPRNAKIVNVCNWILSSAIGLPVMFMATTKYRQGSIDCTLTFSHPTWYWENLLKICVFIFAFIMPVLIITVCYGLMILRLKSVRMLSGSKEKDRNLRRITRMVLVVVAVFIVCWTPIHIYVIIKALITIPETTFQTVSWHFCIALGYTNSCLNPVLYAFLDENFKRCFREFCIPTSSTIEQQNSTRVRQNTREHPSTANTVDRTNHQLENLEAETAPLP
Chain of Delta-type opioid receptor (P33533 whole entry): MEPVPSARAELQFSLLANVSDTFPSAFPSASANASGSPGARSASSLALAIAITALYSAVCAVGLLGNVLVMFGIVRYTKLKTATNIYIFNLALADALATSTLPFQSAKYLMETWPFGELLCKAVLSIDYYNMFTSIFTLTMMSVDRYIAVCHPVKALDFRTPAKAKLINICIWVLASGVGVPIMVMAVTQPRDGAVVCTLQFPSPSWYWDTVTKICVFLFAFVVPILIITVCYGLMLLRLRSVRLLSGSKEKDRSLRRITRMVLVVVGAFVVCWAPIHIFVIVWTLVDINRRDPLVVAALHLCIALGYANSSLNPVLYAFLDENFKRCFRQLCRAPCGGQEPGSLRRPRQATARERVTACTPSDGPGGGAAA

| Structure (SMILES) | Ki [1] [nM] | Ki (Mu-type opioid receptor) [nM] | Ratio [2] |
| --- | --- | --- | --- |
| CC(C)[C@H](NC(=O)[C@H](CC(=O)O)NC(=O)[C@H](Cc1ccccc1)N(C)C(=O)[C@@H](C)NC(=O)[C@@H](N)Cc1ccc(O)cc1)C(=O)N[C@H](C(=O)NCC(N)=O)C(C)C | 284 | 19000 | – |
| CC(C)[C@H](NC(=O)[C@H](CC(=O)O)NC(=O)[C@H](Cc1ccc2ccccc2c1)NC(=O)[C@@H](C)NC(=O)[C@@H](N)Cc1ccc(O)cc1)C(=O)N[C@H](C(=O)NCC(N)=O)C(C)C | 10.7 | 770 | – |
| CC(C)[C@H](NC(=O)[C@H](CC(=O)O)NC(=O)[C@H](Cc1cnc[nH]1)NC(=O)[C@@H](C)NC(=O)[C@@H](N)Cc1ccc(O)cc1)C(=O)N[C@H](C(=O)NCC(N)=O)C(C)C | 45.5 | 3720 | – |
| CC(C)[C@H](NC(=O)[C@H](CC(=O)O)NC(=O)[C@H](Cc1c[nH]c2ccccc12)NC(=O)[C@@H](C)NC(=O)[C@@H](N)Cc1ccc(O)cc1)C(=O)N[C@H](C(=O)NCC(N)=O)C(C)C | 2.34 | 323 | – |
| CC(C)[C@H](NC(=O)[C@H](CC(=O)O)NC(=O)/C(=C\c1ccccc1)NC(=O)[C@@H](C)NC(=O)[C@@H](N)Cc1ccc(O)cc1)C(=O)N[C@H](C(=O)NCC(N)=O)C(C)C | 4.23 | 114 | – |
| CC(C)[C@H](NC(=O)[C@H](CC(=O)O)NC(=O)[C@H](CCc1ccccc1)NC(=O)[C@@H](C)NC(=O)[C@@H](N)Cc1ccc(O)cc1)C(=O)N[C@H](C(=O)NCC(N)=O)C(C)C | 4.84 | 326 | – |
| CC(C)[C@H](NC(=O)[C@H](CC(=O)O)NC(=O)[C@H](Cc1ccc(O)cc1)NC(=O)[C@@H](C)NC(=O)[C@@H](N)Cc1ccc(O)cc1)C(=O)N[C@H](C(=O)NCC(N)=O)C(C)C | 34 | 1180 | – |
| CC(C)[C@H](NC(=O)[C@H](CC(=O)O)NC(=O)[C@H](Cc1cccc2ccccc12)NC(=O)[C@@H](C)NC(=O)[C@@H](N)Cc1ccc(O)cc1)C(=O)N[C@H](C(=O)NCC(N)=O)C(C)C | 0.61 | 279 | – |
| COc1ccc(C[C@H](NC(=O)[C@@H](C)NC(=O)[C@@H](N)Cc2ccc(O)cc2)C(=O)N[C@@H](CC(=O)O)C(=O)N[C@H](C(=O)N[C@H](C(=O)NCC(N)=O)C(C)C)C(C)C)cc1 | 45.4 | 526 | – |
| CC(C)[C@H](NC(=O)[C@H](CC(=O)O)NC(=O)[C@@H](NC(=O)[C@@H](C)NC(=O)[C@@H](N)Cc1ccc(O)cc1)c1ccccc1)C(=O)N[C@H](C(=O)NCC(N)=O)C(C)C | 2.85 | 3750 | – |
| CC(C)[C@H](NC(=O)[C@H](CC(=O)O)NC(=O)C1(NC(=O)[C@@H](C)NC(=O)[C@@H](N)Cc2ccc(O)cc2)Cc2ccccc2C1)C(=O)N[C@H](C(=O)NCC(N)=O)C(C)C (H-Y[dA][Aic]DVVG-NH2) | 0.2 | 56.2 | 900 |
| CC(C)[C@H](NC(=O)[C@H](CC(=O)O)NC(=O)[C@@H]1Cc2ccccc2CN1C(=O)[C@@H](C)NC(=O)[C@@H](N)Cc1ccc(O)cc1)C(=O)N[C@H](C(=O)NCC(N)=O)C(C)C (H-Y[dA][Tic]DVVG-NH2) | 90.2 | 7810 | >65 |
| CC(C)[C@H](NC(=O)[C@H](CC(=O)O)NC(=O)[C@](C)(Cc1ccccc1)NC(=O)[C@@H](C)NC(=O)[C@@H](N)Cc1ccc(O)cc1)C(=O)N[C@H](C(=O)NCC(N)=O)C(C)C (single isomer, unassigned; 6) | 69.1 | 1360 | >18 |
| CC(C)[C@H](NC(=O)[C@H](CC(=O)O)NC(=O)[C@](C)(Cc1ccccc1)NC(=O)[C@@H](C)NC(=O)[C@@H](N)Cc1ccc(O)cc1)C(=O)N[C@H](C(=O)NCC(N)=O)C(C)C (single isomer, unassigned; 6a) | 48.6 | 3400 | >20 |
| CC(C)[C@H](NC(=O)[C@H](CC(=O)O)NC(=O)C1(NC(=O)[C@@H](C)NC(=O)[C@@H](N)Cc2ccc(O)cc2)CCc2ccccc2C1)C(=O)N[C@H](C(=O)NCC(N)=O)C(C)C (single isomer, unassigned; 15) | 0.07 | 178 | 3522 |
| CC(C)[C@H](NC(=O)[C@H](CC(=O)O)NC(=O)C1(NC(=O)[C@@H](C)NC(=O)[C@@H](N)Cc2ccc(O)cc2)CCc2ccccc2C1)C(=O)N[C@H](C(=O)NCC(N)=O)C(C)C (single isomer, unassigned; 15a) | 0.12 | 82.3 | 606 |
| CC(C)[C@H](NC(=O)[C@H](CC(=O)O)NC(=O)[C@H](Cc1ccccc1)NC(=O)[C@@H](C)NC(=O)[C@@H](N)Cc1ccc(O)cc1)C(=O)N[C@H](C(=O)NCC(N)=O)C(C)C [DELTORPHIN C] | 0.31 | 205 | – |
